This note sets out measurements from ChEMBL document CHEMBL4052683, “The discovery of benzoxazine sulfonamide inhibitors of NaV1.7: Tools that bridge efficacy and target engagement” (Bioorg Med Chem Lett, 2017).

In one data set the test system is Rattus norvegicus. As to the kind of experiment: Unbound clearance in rat at 0.5 mg/kg, iv by LC-MS/MS method. Format: ADME, organism-based. Conditions: in vivo. The method in brief:
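Male rats given 0.5 mg/kg intravenously as a solution in DMSO. Unbound clearance was calculated as rat clearance divided by unbound fraction, with unbound fraction determined by equilibrium dialysis.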

Data set [1] has as its target Sodium channel protein type 9 subunit alpha (Rattus norvegicus, UniProt O08562). Kind of data set: Inhibition of rat NaV1.7 by cell based whole cell voltage clamp method. The method in brief: (§1)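 PatchXpress electrophysiology was run with a protocol giving about 20% channel inactivation. At least four concentrations at half-log spacing were applied one at a time, with washout, current recovery and holding voltage reset between each. Data were pooled from at least 10 cells, with 2–3 points per concentration, and fitted with a 4-parameter Hill curve to give one IC50.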

The target of data set [2] is Sodium channel protein type 5 subunit alpha (Homo sapiens, UniProt Q14524). Kind of data set: Inhibition of human NaV1.5 expressed in […] cells at holding potential of -125 mV with test potentials to -10 mV by whole cell voltage clamp method. The class given is cell-based.
Data set [3] is described as follows: Clearance in pooled rat liver microsomes at 1 uM in presence of NADPH by LC-MS/MS method. Format: ADME, microsome. Conditions: read-out: CLH.
Data set [4] is described as follows: Clearance in pooled human liver microsomes at 1 uM in presence of NADPH by LC-MS/MS method. The class given is ADME, microsome. Conditions: read-out: CLH. Background: Liver microsomes are a subcellular fraction often used to study metabolism.
Data set [5] can be described thus: Clearance in rat at 0.5 mg/kg, iv by LC-MS/MS method. Format: ADME, organism-based. Conditions: in vivo. The method in brief: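 Male rats got 0.5 mg/kg IV as a DMSO solution. Unbound clearance was taken as rat clearance divided by the unbound fraction from equilibrium dialysis.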
The species named for another data set is Homo sapiens. As to the kind of experiment: Selectivity index, ratio of IC50 for human NaV1.5 expressed in […] cells to IC50 for human NaV1.7 expressed in HEK293 cells. The class given is cell-based.
Data set [6] can be described thus: Apparent permeability in MDCK vector control cells at 5 uM. Conditions: dog.
A short description of data set [7]: Dissociation constant, pKa of the compound. Format: physicochemical.
Data set [8] deals with T1, Sodium channel protein type 9 subunit alpha (Homo sapiens, UniProt Q15858). As to the kind of experiment: Inhibition of human NaV1.7 expressed in HEK293 cells at holding potential of -125 mV with test potentials to -10 mV by whole cell voltage clamp method. The class given is cell-based.
The target in data set [9] is T1, Sodium channel protein type 9 subunit alpha. Kind of data set: Displacement of (P)-1-(30-chloro-2-fluoro-5,50-dimethoxy-[1,10biphenyl]-4-yl)-N-(isoxazol-3-yl)-2-oxo-1,2-dihydroquinoline-6-sulfonamide[50-methoxy-C3H3] from human NaV1.7 expressed in HEK293 cell membranes incubated for 1 hr by beta counting method. The method in brief:
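Human NaV1.7 radioligand displacement using the tritiated 5'-methoxy-labelled dihydroquinoline sulfonamide ligand, which binds the VSDIV pocket.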

A short description of data set [10]: Inhibition of cynomolgus monkey NaV1.7 by whole cell voltage clamp method. Conditions: Macaca fascicularis. The method in brief:
as §1

Data set [11] has as its target Sodium channel protein type 9 subunit alpha (Mus musculus, UniProt Q62205). Kind of data set: Inhibition of mouse NaV1.7 by whole cell voltage clamp method. The method in brief:
as §1

A value given as a limit tells only on which side of the number the result lay.

Chain of Sodium channel protein type 5 subunit alpha (Q14524 whole entry): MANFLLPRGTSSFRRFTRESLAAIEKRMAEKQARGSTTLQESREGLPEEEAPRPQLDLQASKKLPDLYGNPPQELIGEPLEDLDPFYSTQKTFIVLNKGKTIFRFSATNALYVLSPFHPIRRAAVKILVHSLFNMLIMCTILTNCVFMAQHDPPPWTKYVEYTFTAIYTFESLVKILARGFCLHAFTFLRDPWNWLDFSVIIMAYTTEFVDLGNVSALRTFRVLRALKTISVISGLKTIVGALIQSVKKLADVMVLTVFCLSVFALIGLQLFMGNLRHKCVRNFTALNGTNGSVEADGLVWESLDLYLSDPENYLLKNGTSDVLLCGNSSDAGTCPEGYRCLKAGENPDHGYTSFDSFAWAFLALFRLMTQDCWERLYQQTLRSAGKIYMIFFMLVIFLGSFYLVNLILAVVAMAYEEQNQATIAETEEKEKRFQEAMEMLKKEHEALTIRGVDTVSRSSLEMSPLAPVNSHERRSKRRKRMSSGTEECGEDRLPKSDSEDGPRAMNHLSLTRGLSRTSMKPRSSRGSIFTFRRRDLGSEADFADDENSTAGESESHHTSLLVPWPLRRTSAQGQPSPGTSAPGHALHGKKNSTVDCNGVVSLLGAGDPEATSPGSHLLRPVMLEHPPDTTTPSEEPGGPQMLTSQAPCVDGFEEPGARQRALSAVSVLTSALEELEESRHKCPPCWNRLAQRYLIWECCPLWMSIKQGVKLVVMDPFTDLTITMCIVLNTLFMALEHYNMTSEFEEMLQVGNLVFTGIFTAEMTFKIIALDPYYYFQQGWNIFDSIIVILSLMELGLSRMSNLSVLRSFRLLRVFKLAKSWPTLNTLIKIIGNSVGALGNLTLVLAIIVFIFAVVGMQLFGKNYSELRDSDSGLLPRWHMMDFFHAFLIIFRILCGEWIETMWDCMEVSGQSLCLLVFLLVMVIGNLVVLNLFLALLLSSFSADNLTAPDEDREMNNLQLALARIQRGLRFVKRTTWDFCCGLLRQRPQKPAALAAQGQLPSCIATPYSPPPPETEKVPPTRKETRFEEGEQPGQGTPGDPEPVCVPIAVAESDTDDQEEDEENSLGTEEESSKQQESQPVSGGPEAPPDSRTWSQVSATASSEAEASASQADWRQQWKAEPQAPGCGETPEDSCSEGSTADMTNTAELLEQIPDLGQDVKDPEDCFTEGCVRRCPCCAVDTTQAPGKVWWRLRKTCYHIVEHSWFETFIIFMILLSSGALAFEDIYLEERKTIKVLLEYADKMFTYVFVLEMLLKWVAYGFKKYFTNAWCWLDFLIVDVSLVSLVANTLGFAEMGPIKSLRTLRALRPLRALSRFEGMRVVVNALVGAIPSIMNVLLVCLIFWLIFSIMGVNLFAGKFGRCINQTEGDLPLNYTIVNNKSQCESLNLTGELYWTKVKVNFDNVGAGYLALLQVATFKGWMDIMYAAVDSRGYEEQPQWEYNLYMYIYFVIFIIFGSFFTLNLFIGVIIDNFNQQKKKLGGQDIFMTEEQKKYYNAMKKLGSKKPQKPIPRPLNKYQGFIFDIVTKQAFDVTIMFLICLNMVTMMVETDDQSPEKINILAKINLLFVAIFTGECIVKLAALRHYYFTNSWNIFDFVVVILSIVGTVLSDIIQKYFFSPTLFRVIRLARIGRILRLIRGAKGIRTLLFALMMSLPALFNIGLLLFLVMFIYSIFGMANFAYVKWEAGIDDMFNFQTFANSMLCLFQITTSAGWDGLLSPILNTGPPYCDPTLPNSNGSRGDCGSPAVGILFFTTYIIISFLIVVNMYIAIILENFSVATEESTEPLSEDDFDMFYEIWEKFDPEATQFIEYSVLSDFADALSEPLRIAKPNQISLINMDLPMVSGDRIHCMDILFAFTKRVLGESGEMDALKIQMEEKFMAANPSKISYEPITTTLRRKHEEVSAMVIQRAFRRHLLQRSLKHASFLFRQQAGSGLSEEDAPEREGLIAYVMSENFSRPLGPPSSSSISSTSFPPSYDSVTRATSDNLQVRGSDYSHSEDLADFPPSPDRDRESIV
Chain of Sodium channel protein type 9 subunit alpha (Mus musculus, UniProt Q62205) (Q62205 whole entry): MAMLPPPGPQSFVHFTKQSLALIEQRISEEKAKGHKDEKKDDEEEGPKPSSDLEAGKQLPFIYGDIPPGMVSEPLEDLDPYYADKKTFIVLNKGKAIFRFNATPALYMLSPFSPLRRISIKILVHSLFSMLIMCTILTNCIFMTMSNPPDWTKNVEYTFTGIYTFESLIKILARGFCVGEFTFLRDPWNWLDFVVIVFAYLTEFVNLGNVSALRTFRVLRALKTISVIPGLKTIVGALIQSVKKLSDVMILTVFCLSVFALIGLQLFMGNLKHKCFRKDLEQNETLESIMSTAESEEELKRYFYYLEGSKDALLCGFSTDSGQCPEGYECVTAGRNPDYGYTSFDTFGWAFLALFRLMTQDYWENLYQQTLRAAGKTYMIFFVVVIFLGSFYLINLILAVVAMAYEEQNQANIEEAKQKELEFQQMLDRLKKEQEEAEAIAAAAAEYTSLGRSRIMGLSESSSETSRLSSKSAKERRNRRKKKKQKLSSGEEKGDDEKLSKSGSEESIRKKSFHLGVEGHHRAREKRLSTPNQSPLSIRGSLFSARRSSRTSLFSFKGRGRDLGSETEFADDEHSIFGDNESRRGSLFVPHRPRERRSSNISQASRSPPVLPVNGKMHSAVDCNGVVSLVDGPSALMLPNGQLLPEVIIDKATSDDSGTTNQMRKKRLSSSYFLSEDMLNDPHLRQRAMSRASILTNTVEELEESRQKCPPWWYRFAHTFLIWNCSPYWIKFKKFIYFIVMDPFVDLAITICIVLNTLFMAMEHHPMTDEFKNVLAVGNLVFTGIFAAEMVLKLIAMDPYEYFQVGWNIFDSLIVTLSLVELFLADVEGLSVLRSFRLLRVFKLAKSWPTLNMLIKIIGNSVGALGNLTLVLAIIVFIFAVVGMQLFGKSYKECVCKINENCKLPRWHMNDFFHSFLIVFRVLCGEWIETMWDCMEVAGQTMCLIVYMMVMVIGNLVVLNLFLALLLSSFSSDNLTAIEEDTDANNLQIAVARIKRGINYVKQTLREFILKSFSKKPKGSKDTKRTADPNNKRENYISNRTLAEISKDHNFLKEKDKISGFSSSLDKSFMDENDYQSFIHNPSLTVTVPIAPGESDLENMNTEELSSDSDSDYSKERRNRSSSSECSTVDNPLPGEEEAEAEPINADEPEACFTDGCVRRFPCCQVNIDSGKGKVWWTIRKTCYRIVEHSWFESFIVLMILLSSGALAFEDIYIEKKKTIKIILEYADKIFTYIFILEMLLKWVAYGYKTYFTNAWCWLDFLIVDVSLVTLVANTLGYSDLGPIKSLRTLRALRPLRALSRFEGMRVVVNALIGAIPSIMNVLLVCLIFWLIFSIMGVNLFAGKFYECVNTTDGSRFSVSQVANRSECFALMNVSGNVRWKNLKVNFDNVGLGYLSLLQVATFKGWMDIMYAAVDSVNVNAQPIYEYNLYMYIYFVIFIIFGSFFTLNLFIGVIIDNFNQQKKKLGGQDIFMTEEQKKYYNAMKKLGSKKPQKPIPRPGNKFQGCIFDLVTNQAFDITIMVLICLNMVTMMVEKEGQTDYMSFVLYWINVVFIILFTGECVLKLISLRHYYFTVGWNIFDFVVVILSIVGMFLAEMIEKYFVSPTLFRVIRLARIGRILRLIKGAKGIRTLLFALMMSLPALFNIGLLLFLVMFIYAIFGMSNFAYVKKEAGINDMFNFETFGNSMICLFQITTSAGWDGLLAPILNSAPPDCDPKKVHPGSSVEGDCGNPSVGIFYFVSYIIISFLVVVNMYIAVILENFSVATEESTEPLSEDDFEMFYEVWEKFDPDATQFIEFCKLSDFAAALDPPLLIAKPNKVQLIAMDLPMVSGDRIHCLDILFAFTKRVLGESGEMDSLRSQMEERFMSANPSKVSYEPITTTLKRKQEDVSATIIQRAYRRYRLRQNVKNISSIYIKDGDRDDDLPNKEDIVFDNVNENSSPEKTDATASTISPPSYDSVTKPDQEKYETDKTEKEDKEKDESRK

Regarding `N#Cc1cc(C(F)(F)F)ccc1N1CCOc2cc(S(=O)(=O)Nc3ccncn3)ccc21`, the CL free in the data set on Rattus norvegicus was 120 mL/min/kg. In addition, the half-maximal inhibitory concentration (IC50) (as a rule, the midpoint of a concentration-inhibition curve) in data set [1] stood at 3000 nM; in data set [2], 4600 nM. Besides, the microsomal CLint at 1 µM in data set [3] and in data set [4] was less than 14 µL/min/mg in each case. In data set [5], the clearance – broadly, a measure of how efficiently the substance is removed, as volume per time – is 2.83 mL/min/kg. Moreover, the Ratio IC50 in the data set filed under Homo sapiens was 10. For the same compound, the Papp – broadly, a coefficient for how fast a substance crosses the barrier – at 5 µM in data set [6] worked out at 9.7 ×10⁻⁶ cm/s. Also, in data set [7], the pKa (as a rule, the negative logarithm of the acid dissociation constant) was 5.8.

Turning to `N#Cc1cc(C(F)(F)F)ccc1N1CCOc2cc(S(=O)(=O)Nc3nccs3)c(Cl)cc21`, the 50% inhibitory concentration (IC50) in data set [1] is 50 nM; in data set [8], 390 nM; in data set [2], 610 nM; in data set [9], 20 nM; in [10] it was 300 nM; in data set [11], 100 nM. Further, the microsomal CLint at 1 µM in data set [3] amounted to 21 µL/min/mg; in data set [4], 22 µL/min/mg. Besides, the apparent permeability coefficient (Papp) at 5 µM in data set [6] amounted to 27 ×10⁻⁶ cm/s.

In the case of `N#Cc1cc(C(F)(F)F)ccc1N1CCOc2c1ccc(S(=O)(=O)Nc1nccs1)c2F`, the results for the IC50 in data set [1] and in [2] were 1700 nM and 2100 nM, respectively. The microsomal CLint at 1 µM in data set [3] and in data set [4] was less than 14 µL/min/mg throughout. Also, the apparent permeability coefficient (Papp) at 5 µM in data set [6] was 38 ×10⁻⁶ cm/s.

For the compound `COc1cc(C#N)ccc1N1CCOc2cc(S(=O)(=O)Nc3nccs3)ccc21`, the CL free with Rattus norvegicus stood at 883 mL/min/kg. The 50% inhibitory concentration (IC50) came out at 850 nM in data set [1], 250 nM in data set [8] and 14000 nM in [2]. The microsomal CLint at 1 µM amounted to 22 µL/min/mg in [3] and 36 µL/min/mg in data set [4]. This compound also had a clearance in data set [5] of 14 mL/min/kg. Further, the Ratio IC50 in the data set listed under Homo sapiens is 56. Further, the Papp at 5 µM in [6] was 20 ×10⁻⁶ cm/s.

Regarding `N#Cc1cc(C(F)(F)F)ccc1N1CCOc2cc(S(=O)(=O)Nc3nccs3)ccc21`, the CL free with Rattus norvegicus was found to be 517 mL/min/kg. Moreover, the IC50 amounted to 1100 nM in [1] and 1500 nM in data set [2]. Further, the microsomal CLint at 1 µM in [3] and in [4] was less than 14 µL/min/mg each time. Moreover, the clearance in data set [5] is 5.5 mL/min/kg. In addition, the Ratio IC50 in the data set listed under Homo sapiens was found to be 8. Besides, the Papp at 5 µM in data set [6] was found to be 22 ×10⁻⁶ cm/s. Also, the pKa in data set [7] was determined as 7.

On to `COc1ccccc1N1CCOc2cc(S(=O)(=O)Nc3nccs3)ccc21`, for which the IC50 was 1600 nM in data set [1] and more than 30000 nM in data set [2]. Besides, the microsomal CLint at 1 µM came to 297 µL/min/mg in data set [3] and 68 µL/min/mg in [4]. Also, the Ratio IC50 in the data set filed under Homo sapiens was more than 79. Further, the Papp at 5 µM in [6] worked out at 28 ×10⁻⁶ cm/s.

As to `O=S(=O)(Nc1ccncn1)c1ccc2c(-c3ccc(C(F)(F)F)cc3C3=CCNCC3)cccc2c1`, the CL free in the data set with Rattus norvegicus turned out to be 667 mL/min/kg. Further, the concentration for half-maximal inhibition (IC50) in data set [1] is more than 30000 nM; in data set [8] it was 90 nM; in data set [2], more than 30000 nM; in data set [10], 100 nM; in data set [11], 4300 nM. The clearance in [5] is 28.3 mL/min/kg. For the same compound, in the data set filed under Homo sapiens, the Ratio IC50 is more than 330. The Papp at 5 µM in [6] was 1.3 ×10⁻⁶ cm/s.

Turning to `N#Cc1cc(C(F)(F)F)ccc1N1CCOc2cc(S(=O)(=O)Nc3ncco3)ccc21`, the microsomal CLint at 1 µM is less than 14 µL/min/mg in data set [3] and 15 µL/min/mg in data set [4]. In addition, the apparent permeability coefficient (Papp) at 5 µM in [6] came to 6.4 ×10⁻⁶ cm/s.

On to `COc1cc(F)ccc1N1CCOc2cc(S(=O)(=O)Nc3nccs3)ccc21`, for which the IC50 in data set [1] was 880 nM; in data set [8], 280 nM; in [2], more than 30000 nM. For the same compound, the results for the microsomal CLint at 1 µM in [3] and in [4] were more than 399 µL/min/mg and 110 µL/min/mg, respectively. Moreover, the Ratio IC50 in the data set listed under Homo sapiens was more than 100. Further, the Papp at 5 µM in data set [6] was 36 ×10⁻⁶ cm/s.

In the case of `N#Cc1cc(C(F)(F)F)ccc1N1CCOc2cc(S(=O)(=O)Nc3nccs3)cc(F)c21`, the IC50 was 560 nM in data set [1] and 650 nM in data set [2]. Further, the microsomal CLint at 1 µM in data set [3] and in data set [4] was less than 14 µL/min/mg in each case. In data set [6], the Papp at 5 µM came to 26 ×10⁻⁶ cm/s.

On to `Cn1nccc1-c1ccccc1Oc1ccc(S(=O)(=O)Nc2nccs2)cc1C#N`, for which the concentration for half-maximal inhibition (IC50) in [1] came out at 4200 nM; in [10], 20 nM; in [11], 130 nM.

In the case of `N#Cc1cc(C(F)(F)F)ccc1N1CCOc2cc(S(=O)(=O)Nc3ccno3)ccc21`, the microsomal CLint at 1 µM in data set [3] is less than 14 µL/min/mg; in data set [4] it was 32 µL/min/mg. Also, in [6], the apparent permeability coefficient (Papp) at 5 µM is less than 1 ×10⁻⁶ cm/s.

Consider `N#Cc1cc(C(F)(F)F)ccc1N1CCOc2cc(S(=O)(=O)Nc3cscn3)ccc21`, for which the microsomal CLint at 1 µM in data set [3] is less than 14 µL/min/mg; in [4] it was 55 µL/min/mg. In addition, the Papp at 5 µM in data set [6] came to 39 ×10⁻⁶ cm/s.

For the compound `N#Cc1cc(C(F)(F)F)ccc1N1CCOc2cc(S(=O)(=O)Nc3ncns3)ccc21`, the CL free with Rattus norvegicus turned out to be 1180 mL/min/kg. Besides, the results for the half-maximal inhibitory concentration (IC50) in data set [8] and in [9] were 90 nM and 21 nM, respectively. For the same compound, the microsomal CLint at 1 µM in [3] was 34 µL/min/mg; in data set [4], less than 14 µL/min/mg. In data set [5], this compound had a clearance of 10.7 mL/min/kg. Further, the Papp at 5 µM in [6] is 1.6 ×10⁻⁶ cm/s. For the same compound, in [7], the pKa came to 3.8.

In the case of `O=S(=O)(Nc1ccncn1)c1ccc2c(c1)OCCN2c1ccc(C(F)(F)F)cc1C1=CCNCC1`, the CL free in the data set with Rattus norvegicus came to 233 mL/min/kg. Further, the results for the 50% inhibitory concentration (IC50) in data set [1] and in [2] were more than 30000 nM and 1500 nM, respectively. Besides, in data set [5], the clearance is 43.3 mL/min/kg. The Ratio IC50 in the data set filed under Homo sapiens came to 11. Also, in [6], the Papp at 5 µM was found to be 1 ×10⁻⁶ cm/s.

The compound `COc1cc(C(F)(F)F)ccc1N1CCOc2cc(S(=O)(=O)Nc3nccs3)ccc21` returned a CL free with Rattus norvegicus of 667 mL/min/kg. In addition, the half-maximal inhibitory concentration (IC50) in data set [1] was determined as 390 nM. Also, the microsomal CLint at 1 µM stood at 53 µL/min/mg in data set [3] and 30 µL/min/mg in data set [4].
